Sampled rows, rich in hits. Any-hit rate of the full collection: about 3.7%.
Furin inhibitor: inhibitors of human furin; inhibition, % at 20 µM or 30 µM; 0.061% of 220,000 active; AID 463115; P09958; purified furin, fluorogenic substrate cleavage; in the data active = inhibition above about 25%
KCC2 mod: KCC2 (human) Cl- transport modulation; 2.2% of 190,000 active; B-score of Tl+ flux slope (higher = more flux/activation; lower = inhibition) at 10 µM; KCC2 cells, thallium flux FluoZin-2 fluorescence;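 active = thallium flux slope and its plate-corrected score both differing from the plate sample mean at a set confidence after two filtering rounds, in either direction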;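 also: slope of fluorescence scaled to starting intensity during 10 to 20 s after thallium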
NPY Y1 blocker: blocks the human neuropeptide Y Y1 receptor. inhibition, % at 3.6 µM. AID 1040. 1% of 200,000 active. HEK293-CNG Y1 cells, membrane potential fluorescence; NPY at EC95, then isoproterenol. P25929;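 active = inhibition above the campaign mean inhibition of all tested compounds plus 3 SD, cut at about 20% in these data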;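 also: 0% = DMSO wells given NPY plus isoproterenol and 100% = isoproterenol alone without NPY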
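material = HEK293 cells with Y1 receptor plus CNG channel | also added = NPY 25 nM then isoproterenol 1 µM plus Ro 20-1724 25 µM | schedule = dye 3 h, compound 60 min room temperature, stimulation 45 min | measured by = membrane potential fluorescence | benchmarks = high control isoproterenol alone, low control NPY with isoproterenol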
NPY-Y1 PAM-ag: potentiates or activates human NPY-Y1 receptor; P25929; NPY-Y1 expressing cells, potentiator/agonist activation; activation, % at 3.6 µM; 0.37% of 220,000 active; in the data active = activation above about 33%, passing the limit was not always enough;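 also: cells stimulated with NPY at EC10 then isoproterenol at EC100; 0% = low agonist plus stimulus and 100% = saturating agonist plus stimulus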
NPY-Y2 antag: antagonists of human neuropeptide Y receptor Y2 | P49146 | NPY-Y2 expressing cells, antagonist mode | inhibition, % at 2.7 µM | 0.99% of 140,000 active; in the data active = inhibition above about 17%;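 also: 0% = vehicle with agonist challenge and 100% = reference antagonist with challenge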
Target sequence (P49146 whole entry, looked up): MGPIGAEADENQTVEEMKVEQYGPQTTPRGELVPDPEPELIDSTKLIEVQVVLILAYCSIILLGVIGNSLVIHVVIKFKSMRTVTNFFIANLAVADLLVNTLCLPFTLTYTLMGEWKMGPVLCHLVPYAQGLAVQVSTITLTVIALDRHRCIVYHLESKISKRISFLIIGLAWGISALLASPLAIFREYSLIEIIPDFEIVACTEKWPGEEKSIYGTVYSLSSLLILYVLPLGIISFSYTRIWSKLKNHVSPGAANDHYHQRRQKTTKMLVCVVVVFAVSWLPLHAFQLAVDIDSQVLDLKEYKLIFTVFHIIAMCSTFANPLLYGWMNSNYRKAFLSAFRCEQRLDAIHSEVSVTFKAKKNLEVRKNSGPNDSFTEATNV
NPY2 pot ag: human NPY-Y2 potentiation or agonism, primary screen. activation, % at 3.6 µM. P49146. cells expressing NPY-Y2, potentiator/agonist read-out. AID 1359. 0.45% of 220,000 active; in the data active = activation above about 27%;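 also: cells stimulated with NPY near EC25 plus isoproterenol at EC100; 0% = vehicle plus submaximal agonist and 100% = vehicle plus saturating agonist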
* marks the source's active call; other numbers are inactive results; x = no result shown.

SMILES	Furin inhibitor	KCC2 mod	NPY Y1 blocker	NPY-Y1 PAM-ag	NPY-Y2 antag	NPY2 pot ag
S=c1nc(-c2ccccc2)n(Cc2ccco2)c2c1CCCC2	3	15*	29*	-13	16	3
Nc1ccc(Nc2ccccc2)c(Cl)c1	-12	x	-3	19	2	18
O=C(NNC(=S)NC(=O)c1ccccc1[N+](=O)[O-])c1ccccc1Cl	-14	0.11	-3	24	1	1
CCc1nnc(NC(=O)c2nn(-c3ccccc3)nc2C)s1	-11	1.9	x	-12	x	-20
CCCCNC(=S)N/N=C1\C(=O)c2cccc3cccc1c23	-15	5*	-2	8	1	-1
COc1ccc(NC(=O)CN(C)C2CCCCC2)c([N+](=O)[O-])c1	-8	0.055	11	-28	4	-5
O=C(Nc1nc2ccccc2n1CCOc1ccc(Cl)cc1)c1ccco1	-17	x	24*	-102	31*	-90
C=CCSC(=C(C#N)C#N)c1cc2c([nH]1)CCCC2	2	-2.3	-10	35*	-2	43*
O=C(N/N=C/c1cccnc1)c1ccco1	-22	-1.3	x	19	x	4
O=C(NC(=S)NCC1COc2ccccc2O1)c1ccccc1 (configuration not stated)	-16	4.3*	4	-56	10	-25
COc1ccc2nc(NC(=O)CN(C)S(=O)(=O)c3cccs3)sc2c1	1	-0.76	-8	11	-2	2
CCOC(=O)c1[nH]c(C)c(C(=O)O)c1C	-17	-1.1	4	-18	-1	5
C[C@@H]1C=C[C@](Cc2ccccc2)(C(=O)NCCc2c[nH]c3ccccc23)N1C(=O)c1ccccc1	-15	-0.6	35*	-30	19*	0
COc1ccccc1CN(C(=O)Cc1cccs1)C(C(=O)NC1CCCC1)c1ccncc1 (configuration not stated)	-28	x	45*	-30	19*	-20
CCCCC(=O)N/N=C/c1ccc(Sc2cccc3cccnc23)o1	-3	-0.28	0	28	1	-3
C=CCN(CC=C)C(=S)NC(=O)c1ccc([N+](=O)[O-])cc1	-9	46*	3	-19	2	-10
COc1ccccc1Oc1cc(C#N)c(C#N)cc1-n1nnc2ccccc21	-12	x	46*	-36	19*	-19
CC1CCc2c(sc3ncnc(SCC(=O)c4ccccc4)c23)C1 (configuration not stated)	-17	2	-2	5	0	-9
Cc1ccc(CNCC(O)(c2ccc(F)cc2)c2ccc(F)cc2)cc1	11	0.56	23*	-59	19*	-31
C=C(C)CNC(=S)Nc1nc2c(cc1C(=O)OCC)CCCC2	-13	43*	3	3	4	-2
Cn1c(Cc2ccccc2)nnc1SCC(=O)c1cccs1	-14	-0.59	1	-5	3	-1
CCCCn1cnc2cc(C)c(C)cc21	-2	-0.025	2	1	x	-11
CC1CCN(c2nc(CN3CCCCC3)nc3scc(-c4ccccc4)c23)CC1	-9	1.3	41*	-41	47*	-11
O=C(NC1CCCCC1)C(c1ccco1)N(Cc1cccs1)C(=O)Cn1nnc2ccccc21 (configuration not stated)	-27	0.02	51*	-37	42*	0
CCNC(=S)NNC(=O)c1cc(-c2cccc(OC)c2)nc2ccccc12	-26	-0.81	11	-17	5	-5
SMILES	Furin inhibitor	KCC2 mod	NPY Y1 blocker	NPY-Y1 PAM-ag	NPY-Y2 antag	NPY2 pot ag
CC(=O)Nc1cc(Cl)ccc1OS(=O)(=O)c1ccc(C)cc1	-14	0.78	-11	3	2	2
COc1ccc(Oc2cccc(Cl)c2CNC(=O)CCCC(=O)O)cc1	-11	-0.47	x	7	x	2
CS(=O)(=O)N1N=C(c2cccs2)CC1c1ccccc1 (configuration not stated)	-15	-0.067	x	-7	x	-4
CCOC(=O)c1ccc(Nc2cc(C)nc(-c3ccccc3O)n2)cc1	-6	-0.15	-1	-16	-2	12
O=C(Nc1nc(=O)c2ccccc2s1)c1ccc(F)cc1	-28	47*	-3	-11	-1	4
Cc1ccccc1Oc1cc(NC(=O)CCCn2nc(C)c([N+](=O)[O-])c2C)cc([N+](=O)[O-])c1	-8	0.33	-6	16	1	22
COc1cccc(-c2cc(C(F)(F)F)nc(-n3ccc([N+](=O)[O-])n3)n2)c1	-24	0.051	21*	8	x	6
O=C(CC1C(=O)N(c2ccc(Cl)cc2)C(=S)N1CCc1ccncc1)Nc1ccc(F)cc1 (configuration not stated)	-1	x	-8	61*	-3	52*
O=C(OCCN1C(=O)c2ccccc2C1=O)c1cc(=O)[nH]c2ccccc12	-6	x	6	-8	1	-11
O=C(c1ccc(F)cc1)N(NC(=O)C(O)(c1ccccc1)c1ccccc1)c1ccccc1	-2	-0.28	49*	-56	30*	-3
COC(=O)c1ccc(C(=O)NC(=S)Nc2nc3c(s2)CCCC3)cc1	-15	25*	2	-13	13	-2
CCOc1cc(-c2nc(C)c(C(C)=O)n2O)ccc1OCC(=O)Nc1cccc(C)c1	-19	-0.37	-6	-14	x	4
Cc1cccc(N=C2NC(=O)/C(=C/C=C/c3ccco3)S2)c1C	-11	4.3*	1	8	1	-5
N#Cc1c2ccc(O)cc2n2ccccc12	-20	-4.2*	-2	5	x	23
Cc1[nH]nc(-c2ccc(O)cc2O)c1-c1ccc(Cl)cc1	-17	0.11	-12	21	-1	48*
Cc1ccc(-c2c(C(=O)N(C)Cc3ccccc3)oc(=O)c3ccccc23)cc1	-5	-0.4	35*	-29	34*	-20
CC(C)NC(=O)c1ccc2c(=O)n(C3CCCC3)c(=S)[nH]c2c1	-28	1.3	2	0	-2	8
NNC(=O)c1sccc1OCc1ccc(F)cc1	-23	x	7	-10	x	-23
O=C(/C=C/c1cccs1)NC(=S)NNC(=O)c1ccccc1O	-6	12*	-3	11	x	4
CCOC(=O)c1c(NS(=O)(=O)c2cccc(OC)c2)sc2c1CCC2	-14	38*	-2	-11	0	4
Cc1ccc2n(n1)c(=O)c(Cc1ccccc1)c([O-])[n+]2-c1ccccc1	-3	0.021	3	-5	0	-10

Screening results (PubChem)
